Assay outcomes as filed in PubChem BioAssay.
Casp6 inh – human caspase-6 inhibitors, primary screen, biochemical, VEID-R110 fluorescence, single point, set 2 | P55212 | purified caspase-6, Z-VEID-R110 cleavage fluorescence | inhibition, % at 12.5 µM | actives 0.53% (n = 350,000) | AID 686996, 2013;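 active means mean inhibition across replicates at least about 35%, with every replicate also reaching that limit, limit read from the data; inconclusive means only one of the two criteria met; inactive means neither criterion met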
Target sequence (P55212 24-179 limits assumed): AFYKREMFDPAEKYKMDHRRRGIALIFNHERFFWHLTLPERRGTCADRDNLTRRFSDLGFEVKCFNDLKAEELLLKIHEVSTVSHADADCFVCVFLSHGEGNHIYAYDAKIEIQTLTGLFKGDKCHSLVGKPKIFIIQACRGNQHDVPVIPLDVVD
Target sequence (P55212 194-293 limits assumed): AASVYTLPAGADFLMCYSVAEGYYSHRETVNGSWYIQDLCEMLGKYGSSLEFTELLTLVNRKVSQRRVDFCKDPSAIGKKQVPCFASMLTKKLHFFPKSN
Myeloid diff MLP – induction of myeloid progenitor differentiation, primary screen, cell-based, flow cytometry, MLPCN library; actives 1% (n = 360,000); calls only at 10 µM; AID 624256, 2012; ER-HoxA9 myeloid progenitors, lysozyme-GFP differentiation;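 active means normalized GFP-positive differentiation at or above the plate's own cutoff, the solvent-only control mean plus 3 SD; inconclusive means no clear call, values can overlap the other calls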;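 further: cells exposed to compound for four days before flow analysis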
T cell modulator – modulators of CD8 T cell-vesicle binding, primary screen, mouse 2C CD8+ T cells, flow cytometry; 2C CD8+ T cell-vesicle binding; active compounds read low; response (vesicle binding), % at 7 µM; actives 0.068% (n = 330,000); AID 2052, 2009;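 active means response, share of CD8 T cells binding vesicles, and their 90th percentile fluorescence all below set limits, cut at about 80% in these data, passing the limit was not always enough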;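 further: values below 100% mean blocked vesicle binding to the CD8+ T cells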
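incubation = binding step 1.5 h, 37 °C, antibody labelling 20 min, ice | test system = 2C mouse CD8+ T cells | read-out basis = percent CD8+ FL2 mean versus row control | controls = Peptide-free naked vesicles (low) and QL9 vesicles with 0.7% DMSO vehicle (high) | detection = flow cytometry of vesicle-bound cells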
Vif imaging – HIV Vif self-association inhibitors, primary screen, imaging, HEK293T, single point; HEK293T cells, Vif self-association by quenched fluorescence, 24 h; actives 0.35% (n = 340,000); inhibition, % at 7.49 µM; in the data active means inhibition above about 50%, passing the limit was not always enough; inconclusive means no clear call, values can overlap the other calls; inactive means below about 31%
A number is an active result; 0 = inactive; ? = inconclusive; - = no result given; + = active, no number. Most compounds without a hit are left out; they make up all but 1.4% or so of the library.

SMILES | Casp6 inh | Myeloid diff MLP | T cell modulator | Vif imaging
O=c1cc(C(F)(F)F)c2cc3c4c(c2o1)CCCN4CCC3 | - | + | 0 | 0
Cc1ccc(N2C(=O)NC(=O)/C(=C/c3ccoc3)C2=O)cc1 | 85 | 0 | - | 0
CN(C)[C@@H]1C(=O)C(C(N)=O)=C(O)[C@@]2(O)C(=O)C3=C(O)c4c(O)ccc(Cl)c4[C@@](C)(O)C3C[C@@H]12 (some centres not stated) | 44 | 0 | - | 0
COC(=O)[C@@H]1[C@@H](CO)[C@@H]2Cn3c(cccc3=O)[C@H]1N2C(=O)C1CCC1 | 0 | - | - | -
COc1cccc(C(c2nnnn2-c2ccc3c(c2)OCCO3)N2CCC(n3c(=O)[nH]c4ccccc43)CC2)c1OC (configuration not stated) | 0 | + | - | -
O=C1CNC[C@@H]2[C@H](c3ccc(Br)cc3)[C@H](CO)N12 | 0 | - | - | -
CCCCCc1nc2c(c(=O)c3ccccc3n2C)c(=O)n1C1CCCCCC1 | 0 | + | 0 | 0
c1ccc2c3c([nH]c2c1)CNCC3 | 0 | + | 0 | 0
CN(C)[C@@H]1C(=O)C(C(N)=O)=C(O)[C@@]2(O)C(=O)C3=C(O)c4c(O)cccc4[C@@](C)(O)C3[C@H](O)C12 (some centres not stated) | 45 | 0 | 0 | 0
Cn1c(NN=O)nc2ccccc21 | 36 | - | 0 | 0
CC(=O)c1cc(C(C)=O)c(C)[n+](C)c1C | 0 | 0 | 0 | 91
CCCCn1c(O)c(C(=O)/C=C/c2c[nH]c3ccccc23)c(=O)[nH]c1=O | 0 | + | 0 | 0
COCCNC(=O)c1c(N)n(Cc2ccco2)c2nc3ccccc3nc12 | - | 0 | 0 | 0
Cc1ccccc1-n1c(/C=C/c2ccccn2)nc2ccccc2c1=O | 0 | 0 | 0 | 0
CCOC(=O)CNC(=O)N1Cc2ccccc2-n2nncc2C1 | 0 | + | - | -
COc1cc(/C=C/c2nc3ccccc3c(=O)n2-c2ccccc2O)ccc1O | 0 | 0 | 0 | 0
O=c1[nH]c(CN2CC=C(c3ccccc3)CC2)nc2scc(-c3ccccc3)c12 | 0 | + | 0 | 0
C=C1C(=O)OC2CC3(C)OC3C3OC3C3=CC(OC3=O)C12 (configuration not stated) | 0 | 0 | - | 86
CCOP(=O)(Cc1cc(C(C)=O)c(C)o1)OCC | 0 | 0 | 0 | 0
CCCN1[C@@H]2c3ccc(-c4cccc(C(=O)N(C)C)c4)c(=O)n3C[C@H]1[C@H](CO)[C@H]2C(=O)OC | 0 | - | - | -
O=C1NC(=O)C(=Cc2ccc(-c3cc(Cl)ccc3[N+](=O)[O-])o2)C(=O)N1 | - | + | - | 0
COC(=O)[C@H]1[C@H](CO)[C@H]2Cn3c(ccc(-c4cccc(OC)c4)c3=O)[C@@H]1N2CC1CC1 | 0 | - | - | -
N#Cc1cccc(-c2ccc([C@@H]3[C@H]4CN(C(=O)Cc5ccncc5)CCCCN4[C@H]3CO)cc2)c1 | 0 | - | - | -
COC(=O)C[C@]1(C(=O)OC)CN(C#N)N(c2ccc(Cl)cc2)C12c1ccccc1-c1ccccc12 | 0 | - | 0 | 57
CCCN1[C@@H]2Cn3c(ccc(-c4ccc(F)cc4)c3=O)[C@H]1[C@@H](C(=O)OC)[C@@H]2CO | 0 | - | - | -
SMILES | Casp6 inh | Myeloid diff MLP | T cell modulator | Vif imaging
CN(C)[C@@H]1C(=O)C(C(N)=O)=C(O)[C@@]2(O)C(=O)C3=C(O)c4c(O)cccc4[C@@](C)(O)[C@H]3C[C@@H]12 | - | - | 0 | -
N#Cc1cccc(-c2ccc([C@H]3[C@@H](CO)N4CCCCN(C(=O)Cc5ccccc5)C[C@H]34)cc2)c1 | 0 | - | - | -
CC=Cc1ccc2n(c1=O)C[C@H]1[C@H](CO)[C@@H](C(=O)O)[C@@H]2N1S(=O)(=O)c1ccccc1C (mixture of isomers) | 0 | - | - | -
CN1CCN(Cc2nc3ccccc3n2C)CC1 | - | 0 | 0 | 0
Cc1ccc(NC(=O)CC[C@H]2O[C@@H](n3cnc4c(NC(=O)c5ccccc5)ncnc43)[C@H](O)[C@@H]2O)cc1C | 0 | 0 | - | -
C[N+](C)(C)Cc1ccccc1 | 76 | 0 | 0 | 0
CN(C)C1C(=O)C(C(N)=O)=C(O)C2(O)C(=O)C3=C(O)c4c(O)cccc4C(C)(O)C3CC12 (configuration not stated) | - | 0 | 0 | 0
Cc1ccc(N2C(=O)NC(=O)/C(=C/c3cnn(-c4ccc(C)cc4)c3)C2=O)cc1 | - | 0 | 0 | 0
COc1cc(/C=C/c2nc3ccccc3c(=O)n2-c2cccc(O)c2)ccc1O | 0 | + | 0 | 0
O=[N+]([O-])c1ccc(N2CCOCC2)c2c1no[n+]2[O-] | 0 | - | - | 106
COc1ccc(CN2C(=O)NC(=O)/C(=C/c3ccoc3)C2=O)cc1 | 67 | 0 | 0 | 0
O=C(COc1ccccc1)c1cn(Cc2ccccc2)c2ccccc12 | - | + | 0 | 0
C=C1C(=O)OC2CC3(C)OC3CCC(C)=CC(OC(C)=O)C12 (configuration not stated) | 0 | - | - | 0
N#CC1=C(N)Oc2c(c(=O)oc3ccccc23)C1c1ccc([N+](=O)[O-])o1 (configuration not stated) | 40 | 0 | 0 | 0
CCCCn1c(O)c(C(CC)=NCCc2ccccc2)c(=O)[nH]c1=O | - | 0 | 0 | 0
O=C(NC[C@H]1CC[C@@H]2NC[C@@H]2O1)C1CCCC1 | 0 | - | - | -
O=c1[nH]c(CN2CC=C(c3ccccc3)CC2)nc2cc(C(F)(F)F)ccc12 | - | + | 0 | 0
CCCC(=O)c1cc(CP(=O)(OCC)OCC)oc1C | 0 | 0 | 0 | 50
O=[N+]([O-])c1ccc(N2CCOCC2)c2cccnc12 | 0 | 0 | 0 | 0
O=C(Cc1cccnc1)N1CCCCN2[C@H](CO)[C@H](c3ccc(/C=C/c4ccccc4)cc3)[C@@H]2C1 | 0 | - | - | -
O=C(Cc1cccs1)N1Cc2ccccc2-n2nncc2C1 | 41 | 0 | - | -
COc1ccc(CN2Cc3cnnn3-c3ccccc3C2c2ccccc2)cc1 (configuration not stated) | 0 | + | - | -
CCCNC(=O)[C@@H]1[C@@H](CO)[C@@H]2Cn3c(cccc3=O)[C@@H]2N1CC | 0 | - | - | -
COC(=O)[C@@H]1[C@@H](C(=O)OC)C2(c3ccccc3-c3ccccc32)N(c2ccc(Cl)cc2)N1C#N | 0 | - | 0 | 0
O=C1CNC[C@H]2[C@@H](c3ccc(Br)cc3)[C@H](CO)N12 | 0 | - | - | -
SMILES | Casp6 inh | Myeloid diff MLP | T cell modulator | Vif imaging
COC(=O)[C@@H]1[C@@H](CO)[C@@H]2Cn3c(ccc(-c4ccc(OC)cc4)c3=O)[C@H]1N2C(=O)c1ccccc1F | 0 | - | - | -
COCCCn1c(N)c(C(=O)NCc2ccco2)c2nc3ccccc3nc21 | 98 | - | 0 | -
COc1ccc(-n2nnnc2C(c2cccc(OC)c2OC)N2CCC(n3c(=O)[nH]c4ccccc43)CC2)cc1 (configuration not stated) | 0 | 0 | - | -
Cc1ccccc1S(=O)(=O)N1[C@@H]2Cn3c(ccc(-c4cccnc4)c3=O)[C@H]1[C@@H](C(=O)O)[C@@H]2CO | 0 | - | - | -
CN1C2CCC1/C(=C/c1ccccn1)C(=O)/C2=C\c1ccccn1 | 0 | ? | 0 | 106
CN(C)C(=S)SSC(=S)N(C)C | 0 | + | 0 | 0
Cn1cccc1/C=C1/C(=O)NC(=S)N(Cc2ccc(F)cc2)C1=O | 35 | 0 | 0 | 0
